Screens (PubChem)
Hits are enriched below; roughly 2.4% of the tested compounds scored in any of these assays.
S1P4 ag – agonists of human S1P4 receptor; O95977; S1P4-expressing cell line, agonist reporter assay; AID 1509; 0.35% of 220,000 active; activation, % at 4.98 µM; in the data active = activation above about 11%;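 note: 0% = DMSO vehicle and 100% = reference agonist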
S1P4 antag – blocks the human S1P4 receptor; inhibition, % at 4.98 µM; O95977; 0.26% of 220,000 active; S1P4-expressing cells, antagonist mode, reporter read-out; AID 1510; in the data active = inhibition above about 29%;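 note: 0% = wells stimulated with agonist and 100% = vehicle wells without agonist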
NPY-Y2 PAM-ag – potentiates or activates human NPY-Y2 receptor. P49146. cells expressing NPY-Y2, potentiator/agonist read-out. activation, % at 3.6 µM. 0.45% of 220,000 active; in the data active = activation above about 27%;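 note: cells stimulated with NPY near EC25 plus isoproterenol at EC100; 0% = vehicle plus submaximal agonist and 100% = vehicle plus saturating agonist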
NPY Y1 blocker – antagonists of human neuropeptide Y receptor Y1. P25929. HEK293-CNG Y1 cells, membrane potential fluorescence; NPY at EC95, then isoproterenol. inhibition, % at 3.6 µM. 1% of 200,000 active;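 active = inhibition above the campaign mean inhibition of all tested compounds plus 3 SD, cut at about 20% in these data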;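 note: 0% = DMSO wells given NPY plus isoproterenol and 100% = isoproterenol alone without NPY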
Target sequence (P25929 whole entry, looked up): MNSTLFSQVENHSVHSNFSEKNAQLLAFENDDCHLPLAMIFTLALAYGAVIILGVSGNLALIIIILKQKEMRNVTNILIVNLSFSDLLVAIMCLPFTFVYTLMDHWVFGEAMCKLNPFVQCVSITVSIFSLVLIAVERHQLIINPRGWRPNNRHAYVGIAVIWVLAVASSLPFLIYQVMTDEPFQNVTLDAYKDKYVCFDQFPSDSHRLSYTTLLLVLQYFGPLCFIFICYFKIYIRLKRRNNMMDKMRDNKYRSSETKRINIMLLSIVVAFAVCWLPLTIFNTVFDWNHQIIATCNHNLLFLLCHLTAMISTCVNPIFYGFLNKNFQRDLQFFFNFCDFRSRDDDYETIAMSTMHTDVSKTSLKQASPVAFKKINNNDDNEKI
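Material: HEK293 cells with Y1 receptor plus CNG channel; times: compound incubation 1 h at room temperature, readout 45 min post-stimulation; signal: fluorescence, membrane potential probe; read-out basis: fluorescence ratio normalized to % inhibition between controls; benchmarks: full-block control isoproterenol-only wells, zero-block control NPY plus isoproterenol wells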
NPY Y2 blocker – NPY-Y2 (human) receptor antagonism; P49146; AID 793; 0.99% of 140,000 active; NPY-Y2 expressing cells, antagonist mode; inhibition, % at 2.7 µM; in the data active = inhibition above about 17%;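 note: 0% = vehicle with agonist challenge and 100% = reference antagonist with challenge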
NPY1 pot ag – human NPY-Y1 potentiation or agonism, primary screen; P25929; NPY-Y1 expressing cells, potentiator/agonist activation; activation, % at 3.6 µM; 0.37% of 220,000 active; in the data active = activation above about 33%, passing the limit was not always enough;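 note: cells stimulated with NPY at EC10 then isoproterenol at EC100; 0% = low agonist plus stimulus and 100% = saturating agonist plus stimulus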
S1P4 agonist cf – human S1P4 agonism, confirmation; shares compounds with S1P4 ag; S1P4 agonist cell-based reporter assay; activation, % at 4.98 µM; 7% of 740 active; in the data active = activation above about 12%;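 note: 0% = vehicle and 100% = full reference agonist response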
S1P1 ag – human S1P1 agonism as S1P4 agonist counter-screen; shares compounds with S1P4 ag; S1P1 agonist cell-based assay, activation; activation, % at 4.98 µM; 4% of 740 active; in the data active = activation above about 21%;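 note: 0% = vehicle wells and 100% = reference agonist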
* marks the source's active call; other numbers are inactive results; . = no result shown.

SMILES	S1P4 ag	S1P4 antag	NPY-Y2 PAM-ag	NPY Y1 blocker	NPY Y2 blocker	NPY1 pot ag	S1P4 agonist cf	S1P1 ag
CCN1CCN(c2cc(C)c3cc(NC(=O)c4cccs4)ccc3n2)CC1	56*	11	13	.	.	-1	-3	-8
CCNS(=O)(=O)c1cc(OC)ccc1OC	16*	-2	-7	2	4	-10	-1	1
CCOC(=O)CC(NC(=O)Cn1nnc(-c2ccccc2F)n1)c1ccccc1Cl (centres undefined)	-1	-15	-4	3	.	13	.	.
COc1ccc(C)cc1NC(=S)NC12CN3CN(CN(C3)C1)C2	0	-23	7	1	.	0	.	.
O=[N+]([O-])c1ccc(-n2nnnc2-c2ccccc2)cc1	0	0	6	0	.	-10	.	.
COC(=O)N/N=C(\CCC(=O)O)c1cccs1	27*	-15	-23	.	.	16	-2	-6
CC(/C=C/C(=O)c1ccc(C)cc1)=C\c1ccccc1	2	-17	-21	4	6	1	.	.
COc1ccc(/C(C)=N/NC(=O)CNC(=O)c2cccs2)cc1OC	30*	4	-7	3	.	-8	-2	4
CC(C)C[C@H](NC(=O)c1nc[nH]c1C(=O)NCc1ccccc1)C(=O)OCc1ccccc1	20*	-21	-4	-1	.	-8	26*	0
CCCn1c(=N)n(CCOc2ccc(OC)cc2)c2ccccc21	1	-22	-14	16	16	-14	.	.
COCCNC(=S)Nc1ccc2nsnc2c1	12*	-9	-7	-2	-2	-13	-2	-6
Cc1ccc(OCC(=O)Nc2nnc(C3CCCO3)s2)c(Br)c1 (centres undefined)	-2	5	-28	15	.	-19	.	.
O=c1cc(CSc2nnc(Nc3ccccc3F)s2)nc2sccn12	55*	0	-10	3	.	3	-2	-1
COc1ccc(NC(=O)Cn2cccc2)c(OC)c1	35*	-10	2	5	3	-2	-2	0
COc1cc(/C=N/NC(=O)c2ccncc2)ccc1OCc1cnc(Cl)s1	-1	-2	-2	2	.	-2	.	.
COc1cccc(C2CN(c3ccc(F)cc3F)N=C2c2cccs2)c1OC (centres undefined)	25*	-11	-12	15	7	-49	15*	43*
COC(=O)c1ccc(OC)c(CSc2nnc(-c3ccc(C(C)(C)C)cc3)o2)c1	-1	15	1	5	0	-15	.	.
Cc1ccccc1OCC(=O)Nc1nc2ccccc2[nH]1	21*	24	-23	11	.	-18	-1	4
Cc1cc(=O)oc2cc(N3C(=O)CC(Cc4ccccc4)C3=O)ccc12 (centres undefined)	-1	-12	-18	-1	.	-19	.	.
CCOc1ccc(-c2cc3nc(C4CCN(C(=O)OC(C)(C)C)CC4)c(C(=O)O)cn3n2)cc1	126*	2	-23	-6	0	-36	-2	-8
COc1ccc(/C=N/NC(=O)Cn2nnc3ccccc32)cc1OC	132*	-11	1	1	5	-11	0	6
CC(=O)OCP(C)(=O)COC(C)=O	1	-2	3	6	5	-4	.	.
Cc1ccc(N/N=C(\C#N)C(N)=S)c(C)c1	20*	-1	-4	2	5	-6	-1	-2
CCc1nc(SCC#N)c(C#N)cc1C	23*	-10	-8	0	.	-3	1	4
O=C(CSc1nc2ncc(Br)cc2[nH]1)Nc1ccc2c(c1)OCO2	29*	-1	-15	6	2	-41	-1	0
SMILES	S1P4 ag	S1P4 antag	NPY-Y2 PAM-ag	NPY Y1 blocker	NPY Y2 blocker	NPY1 pot ag	S1P4 agonist cf	S1P1 ag
CCOc1ccc2ncc(S(=O)(=O)c3ccccc3)c(N3CCN(c4ccc(OC)cc4)CC3)c2c1	1	-19	4	0	1	-2	.	.
CCOc1ccc(CCNC(=O)COC(=O)c2cccc(OC)c2O)cc1OCC	13*	-18	-15	1	.	-17	-3	-2
COC(=O)C1CC(O)CN1C(=O)Nc1ccccc1 (centres undefined)	2	-16	10	1	.	-1	.	.
OCc1nc2ccccc2n1/N=C/c1cccs1	0	-10	-6	.	.	-2	.	.
O=C(O)CCC(=O)Nc1ccccc1C(=O)N1CCN(c2ccc(Cl)cc2)CC1	122*	6	0	-2	.	15	-2	0
Nn1cc(-c2ccccc2)nc1SCC(=O)NCC(F)(F)F	14*	-12	-10	2	.	-7	-1	-2
Cc1ccc(/C=C/C(=O)N2CCN(S(=O)(=O)/C=C/c3ccccc3)CC2)o1	1	8	-2	.	.	9	.	.
CCOCCCn1c(=NC(=O)c2cccs2)c(C#N)cc2c(=O)n3ccccc3nc21	15*	-30	1	.	.	2	4	30*
CC1CCC(C(C)C)C(OCC(O)CN2CCN(Cc3ccccc3)CC2)C1 (centres undefined)	-2	8	-14	14	10	-17	.	.
Cc1ccccc1NC(=S)NC(=O)c1cncc(Br)c1	16*	-11	-4	2	1	-10	-1	7
Cc1ccc(S(=O)(=O)Nc2ccc(NC(=O)c3cccs3)cc2)cc1	0	-16	17	2	.	-14	.	.
Cc1nc(Sc2nnnn2C)c2c3c(sc2n1)CCC3	11*	-8	-3	3	1	-4	-5	-17
O=C(Cn1c(=O)c(=O)n(Cc2ccccc2)c2ccc(Cl)cc21)NCC1CCCO1 (centres undefined)	0	0	7	-2	.	-2	.	.
CC(=O)c1ccc(Oc2ccc(C(=O)c3ccc(C)c(C)c3)cc2[N+](=O)[O-])cc1	14*	11	-3	5	0	-8	-2	-3
O=C(Nc1nc(-c2ccccn2)cs1)C1COc2ccccc2O1 (centres undefined)	38*	-2	-10	1	4	-4	-1	3
N=c1n(CCN2CCCCC2)c2ccccc2n1CC(=O)c1ccc(Cl)c(Cl)c1	-1	15	-55	.	.	-36	.	.
CC(C)c1ccc(/C=C2\C(=O)N(CCN3CCOCC3)C(=S)N2C)cc1	43*	4	4	0	.	9	-1	-4
Cc1cc2cc(CNC(=O)C(C)Oc3ccccc3)ccc2n1C (centres undefined)	1	-6	-5	.	.	-5	.	.
COc1ccc(CCNC(=O)Nc2ccccc2[N+](=O)[O-])cc1	21*	1	-3	10	.	7	-3	-1
O=S(=O)(Nc1cccc(-c2ccc3nncn3n2)c1)c1ccc(Cl)s1	1	-5	1	3	.	-5	.	.
COc1ccc(CCc2nnc(CCC(=O)N(C)Cc3ccnc4ccccc34)o2)cc1	-2	-28	1	-3	.	9	.	.
